Results reported in ChEMBL document CHEMBL1268917, “Synthesis and biological evaluation of radio-iodinated benzimidazoles as SPECT imaging agents for NR2B subtype of NMDA receptor” (Bioorg Med Chem, 2010).

Legend:
Format in all cases: ADME, organism-based
Liver [1] = experiment: Biodistribution in ddY mouse liver assessed per gram of tissue at 14.8 kBq, iv after 360 mins; settings: in vivo, 6 h
Summary of the method: (§1)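 Killed at set times after injection; organs and blood removed, weighed, gamma counted. Data as % injected dose per gram tissue, mean SD, n = 5–6.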

Kidney [2] = experiment: Biodistribution in ddY mouse kidney assessed per gram of tissue at 14.8 kBq, iv after 360 mins; settings: in vivo, 6 h; summary of the method: as §1
Intestine [3] = experiment: Biodistribution in ddY mouse intestine assessed per gram of tissue at 14.8 kBq, iv after 360 mins; settings: in vivo, 6 h; summary of the method: as §1
Stomach [4] = experiment: Biodistribution in ddY mouse stomach assessed per gram of tissue at 14.8 kBq, iv after 360 mins; settings: in vivo, 6 h
Summary of the method: (§2)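 Radioiodinated tracer (14.8 kBq) injected via tail vein into male ddY mice (6 weeks, 30–35 g). Organs removed at set times after injection, weighed and gamma-counted; uptake expressed as % injected dose per gram tissue, mean ± SD, n = 5–6.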

Spleen [5] = experiment: Biodistribution in ddY mouse spleen assessed per gram of tissue at 14.8 kBq, iv after 360 mins; settings: in vivo, 6 h; summary of the method: as §2
Pancreas [6] = experiment: Biodistribution in ddY mouse pancreas assessed per gram of tissue at 14.8 kBq, iv after 360 mins; settings: in vivo, 6 h; summary of the method: as §2
Heart [7] = experiment: Biodistribution in ddY mouse heart assessed per gram of tissue at 14.8 kBq, iv after 360 mins; settings: in vivo, 6 h; summary of the method: as §1
Lung [8] = experiment: Biodistribution in ddY mouse lung assessed per gram of tissue at 14.8 kBq, iv after 360 mins; settings: in vivo, 6 h; summary of the method: as §2
Brain [9] = experiment: Biodistribution in ddY mouse brain assessed per gram of tissue at 14.8 kBq, iv after 360 mins; settings: in vivo, 6 h; summary of the method: as §1
Liver [10] = experiment: Biodistribution in ddY mouse liver assessed per gram of tissue at 14.8 kBq, iv after 180 mins; settings: in vivo, 3 h; summary of the method: as §1
Kidney [11] = experiment: Biodistribution in ddY mouse kidney assessed per gram of tissue at 14.8 kBq, iv after 180 mins; settings: in vivo, 3 h; summary of the method: as §1
Intestine [12] = experiment: Biodistribution in ddY mouse intestine assessed per gram of tissue at 14.8 kBq, iv after 180 mins; settings: in vivo, 3 h; summary of the method: as §1
Stomach [13] = experiment: Biodistribution in ddY mouse stomach assessed per gram of tissue at 14.8 kBq, iv after 180 mins; settings: in vivo, 3 h; summary of the method: as §2
Spleen [14] = experiment: Biodistribution in ddY mouse spleen assessed per gram of tissue at 14.8 kBq, iv after 180 mins; settings: in vivo, 3 h; summary of the method: as §2
Pancreas [15] = experiment: Biodistribution in ddY mouse pancreas assessed per gram of tissue at 14.8 kBq, iv after 180 mins; settings: in vivo, 3 h; summary of the method: as §2
Heart [16] = experiment: Biodistribution in ddY mouse heart assessed per gram of tissue at 14.8 kBq, iv after 180 mins; settings: in vivo, 3 h; summary of the method: as §1
Lung [17] = experiment: Biodistribution in ddY mouse lung assessed per gram of tissue at 14.8 kBq, iv after 180 mins; settings: in vivo, 3 h; summary of the method: as §2
Brain [18] = experiment: Biodistribution in ddY mouse brain assessed per gram of tissue at 14.8 kBq, iv after 180 mins; settings: in vivo, 3 h; summary of the method: as §1
Blood [19] = experiment: Biodistribution in ddY mouse blood assessed per gram of tissue at 14.8 kBq, iv after 360 mins; settings: in vivo, 6 h; summary of the method: as §1
Blood [20] = experiment: Biodistribution in ddY mouse blood assessed per gram of tissue at 14.8 kBq, iv after 0.5 mins; settings: in vivo; summary of the method: as §1
Liver [21] = experiment: Biodistribution in ddY mouse liver assessed per gram of tissue at 14.8 kBq, iv after 0.5 mins; settings: in vivo; summary of the method: as §1
Kidney [22] = experiment: Biodistribution in ddY mouse kidney assessed per gram of tissue at 14.8 kBq, iv after 0.5 mins; settings: in vivo; summary of the method: as §1
Intestine [23] = experiment: Biodistribution in ddY mouse intestine assessed per gram of tissue at 14.8 kBq, iv after 0.5 mins; settings: in vivo; summary of the method: as §1
Stomach [24] = experiment: Biodistribution in ddY mouse stomach assessed per gram of tissue at 14.8 kBq, iv after 0.5 mins; settings: in vivo; summary of the method: as §2
Spleen [25] = experiment: Biodistribution in ddY mouse spleen assessed per gram of tissue at 14.8 kBq, iv after 0.5 mins; settings: in vivo; summary of the method: as §2
Pancreas [26] = experiment: Biodistribution in ddY mouse pancreas assessed per gram of tissue at 14.8 kBq, iv after 0.5 mins; settings: in vivo; summary of the method: as §2
Heart [27] = experiment: Biodistribution in ddY mouse heart assessed per gram of tissue at 14.8 kBq, iv after 0.5 mins; settings: in vivo; summary of the method: as §1
Lung [28] = experiment: Biodistribution in ddY mouse lung assessed per gram of tissue at 14.8 kBq, iv after 0.5 mins; settings: in vivo; summary of the method: as §2
Brain [29] = experiment: Biodistribution in ddY mouse brain assessed per gram of tissue at 14.8 kBq, iv after 0.5 mins; settings: in vivo; summary of the method: as §1
Blood [30] = experiment: Biodistribution in ddY mouse blood assessed per gram of tissue at 14.8 kBq, iv after 5 mins; settings: in vivo; summary of the method: as §1

CS(=O)(=O)Nc1ccc2nc(CN3CCC(Cc4ccc([125I])cc4)CC3)[nH]c2c1
Drug uptake (Liver [1]): 10.93 % ID/g | Drug uptake (Kidney [2]): 10.51 % ID/g | Drug uptake (Intestine [3]): 6.49 % ID/g | Drug uptake (Stomach [4]): 3.56 % ID/g | Drug uptake (Spleen [5]): 1.6 % ID/g | Drug uptake (Pancreas [6]): 3.72 % ID/g | Drug uptake (Heart [7]): 3.62 % ID/g | Drug uptake (Lung [8]): 0.93 % ID/g | Drug uptake (Brain [9]): 0.47 % ID/g | Drug uptake (Liver [10]): 17.81 % ID/g | Drug uptake (Kidney [11]): 15.23 % ID/g | Drug uptake (Intestine [12]): 7.82 % ID/g | Drug uptake (Stomach [13]): 4.04 % ID/g | Drug uptake (Spleen [14]): 2.85 % ID/g | Drug uptake (Pancreas [15]): 5.39 % ID/g | Drug uptake (Heart [16]): 6.93 % ID/g | Drug uptake (Lung [17]): 1.61 % ID/g | Drug uptake (Brain [18]): 0.67 % ID/g | Drug uptake (Blood [19]): 0.36 % ID/g | Drug uptake (Blood [20]): 4.74 % ID/g | Drug uptake (Liver [21]): 4.6 % ID/g | Drug uptake (Kidney [22]): 3.26 % ID/g | Drug uptake (Intestine [23]): 0.55 % ID/g | Drug uptake (Stomach [24]): 0.42 % ID/g | Drug uptake (Spleen [25]): 0.9 % ID/g | Drug uptake (Pancreas [26]): 0.92 % ID/g | Drug uptake (Heart [27]): 9.07 % ID/g | Drug uptake (Lung [28]): 3.82 % ID/g | Drug uptake (Brain [29]): 0.32 % ID/g | Drug uptake (Blood [30]): 0.95 % ID/g
